# Assay results: ChEMBL document CHEMBL5661979, “Pharmacological inhibition of BMK1 suppresses tumor growth through promyelocytic leukemia protein” (Cancer Cell, 2010)
# Columns and labels:
# [1] = biological target: Serine/threonine-protein kinase SMG1 (Homo sapiens, UniProt Q96Q15); assay: Inhibition of SMG1 in human HeLa cells lysate at 50 uM pre incubated for 15 mins followed by ATP acyl phosphate probe addition and measured after 10 mins by LC-MS/MS analysis relative to control; assay type: subcellular; conditions: time 25.0 min
# [2] = biological target: Ribosomal protein S6 kinase alpha-3 (Homo sapiens, UniProt P51812); assay: Inhibition of RSK2 domain 2 in human HeLa cells lysate at 50 uM pre incubated for 15 mins followed by ADP acyl phosphate probe addition and measured after 10 mins by LC-MS/MS analysis relative to control; assay type: subcellular; conditions: time 25.0 min
# Sequence of Ribosomal protein S6 kinase alpha-3 (P51812 whole entry, the tested form may be a part): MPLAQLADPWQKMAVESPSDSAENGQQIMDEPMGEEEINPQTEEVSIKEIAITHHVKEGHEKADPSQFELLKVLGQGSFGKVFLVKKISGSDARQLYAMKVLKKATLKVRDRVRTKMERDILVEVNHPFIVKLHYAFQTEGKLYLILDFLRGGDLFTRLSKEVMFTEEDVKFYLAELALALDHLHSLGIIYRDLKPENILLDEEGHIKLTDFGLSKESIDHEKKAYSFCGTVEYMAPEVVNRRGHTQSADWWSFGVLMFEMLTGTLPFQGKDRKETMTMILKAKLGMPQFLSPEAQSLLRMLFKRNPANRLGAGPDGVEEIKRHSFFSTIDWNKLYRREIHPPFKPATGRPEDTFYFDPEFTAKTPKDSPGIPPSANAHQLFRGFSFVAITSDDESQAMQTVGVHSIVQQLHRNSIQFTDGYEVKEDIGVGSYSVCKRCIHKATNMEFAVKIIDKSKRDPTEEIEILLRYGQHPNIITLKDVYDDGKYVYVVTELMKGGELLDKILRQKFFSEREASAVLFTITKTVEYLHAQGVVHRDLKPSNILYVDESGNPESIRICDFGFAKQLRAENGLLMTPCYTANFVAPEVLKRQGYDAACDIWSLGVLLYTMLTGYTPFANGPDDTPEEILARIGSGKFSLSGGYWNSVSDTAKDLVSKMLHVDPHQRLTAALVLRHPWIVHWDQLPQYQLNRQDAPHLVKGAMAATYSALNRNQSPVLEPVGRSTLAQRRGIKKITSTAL
# [3] = biological target: Rho-associated protein kinase (Homo sapiens, UniProt O75116+Q13464); assay: Inhibition of ROCK1/2 in human HeLa cells lysate pre incubated for 15 mins followed by ATP acyl phosphate probe addition and measured after 10 mins by LC-MS/MS analysis; assay type: subcellular
# [4] = biological target: Dual specificity mitogen-activated protein kinase kinase 1 (Homo sapiens, UniProt Q02750); assay: Inhibition of MAP2K1 in human HeLa cells lysate pre incubated for 15 mins followed by ATP acyl phosphate probe addition and measured after 10 mins by LC-MS/MS analysis; assay type: subcellular
# Sequence of Dual specificity mitogen-activated protein kinase kinase 1 (Q02750 whole entry): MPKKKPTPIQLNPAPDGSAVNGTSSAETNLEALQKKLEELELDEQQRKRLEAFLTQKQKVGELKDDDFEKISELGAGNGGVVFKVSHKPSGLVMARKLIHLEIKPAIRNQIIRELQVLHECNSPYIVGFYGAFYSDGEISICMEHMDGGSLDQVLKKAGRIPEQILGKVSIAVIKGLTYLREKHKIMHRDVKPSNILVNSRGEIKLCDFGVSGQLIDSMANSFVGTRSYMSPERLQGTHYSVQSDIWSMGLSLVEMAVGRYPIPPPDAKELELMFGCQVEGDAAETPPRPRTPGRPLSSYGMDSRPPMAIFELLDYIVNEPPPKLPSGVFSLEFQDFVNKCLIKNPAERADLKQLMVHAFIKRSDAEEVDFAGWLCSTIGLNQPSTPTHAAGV
# [5] = Inhibition of MST4/YSK1 in human HeLa cells lysate at 10 uM pre incubated for 15 mins followed by ADP acyl phosphate probe addition and measured after 10 mins by LC-MS/MS analysis relative to control; conditions: 25 min, condition cancer
# [6] = biological target: Cyclin-dependent kinase 2 (Homo sapiens, UniProt P24941); assay: Inhibition of CDK2 K1 site in human HeLa cells lysate at 2 uM pre incubated for 15 mins followed by ATP acyl phosphate probe addition and measured after 10 mins by LC-MS/MS analysis relative to control; assay type: subcellular; conditions: time 25.0 min
# Outline: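 KiNativ profiling in HeLa lysate (5 mg/mL total protein). Lysate incubated 15 min with inhibitor at 50, 10, 2, 0.8 or 0 μM. ATP or ADP acylphosphate probe then added (5 μM final) and reacted 10 min. Reaction stopped with urea and analysed by targeted MS, using up to four fragment ions per kinase peptide-probe conjugate. % inhibition taken against untreated lysate. Run in duplicate.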
# [7] = biological target: T1, Phosphatidylinositol 5-phosphate 4-kinase type-2 alpha (Homo sapiens, UniProt P48426); assay: Inhibition of PIP5K2A LIP1 labeling site in human HeLa cells lysate pre incubated for 15 mins followed by ATP acyl phosphate probe addition and measured after 10 mins by LC-MS/MS analysis; assay type: subcellular
# T1 sequence (P48426 whole entry): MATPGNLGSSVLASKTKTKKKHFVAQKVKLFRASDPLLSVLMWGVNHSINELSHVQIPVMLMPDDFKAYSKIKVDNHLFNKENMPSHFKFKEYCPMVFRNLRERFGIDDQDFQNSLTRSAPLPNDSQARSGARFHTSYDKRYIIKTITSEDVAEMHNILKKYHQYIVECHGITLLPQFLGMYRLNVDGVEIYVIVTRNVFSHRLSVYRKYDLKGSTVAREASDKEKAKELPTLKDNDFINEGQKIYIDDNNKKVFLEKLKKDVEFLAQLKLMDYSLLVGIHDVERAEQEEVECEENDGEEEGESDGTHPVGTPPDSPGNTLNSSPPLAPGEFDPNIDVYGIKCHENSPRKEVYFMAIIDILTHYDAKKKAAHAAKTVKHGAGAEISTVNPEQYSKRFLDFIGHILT
# Activated CDC42 kinase 1 [8] = biological target: T2, Activated CDC42 kinase 1 (Homo sapiens, UniProt Q07912); assay: Inhibition of ACK1 in human HeLa cells lysate at 2 uM pre incubated for 15 mins followed by ADP acyl phosphate probe addition and measured after 10 mins by LC-MS/MS analysis relative to control; assay type: subcellular; conditions: time 25.0 min
# T2 sequence (Q07912 whole entry, looked up, the tested form may be a part): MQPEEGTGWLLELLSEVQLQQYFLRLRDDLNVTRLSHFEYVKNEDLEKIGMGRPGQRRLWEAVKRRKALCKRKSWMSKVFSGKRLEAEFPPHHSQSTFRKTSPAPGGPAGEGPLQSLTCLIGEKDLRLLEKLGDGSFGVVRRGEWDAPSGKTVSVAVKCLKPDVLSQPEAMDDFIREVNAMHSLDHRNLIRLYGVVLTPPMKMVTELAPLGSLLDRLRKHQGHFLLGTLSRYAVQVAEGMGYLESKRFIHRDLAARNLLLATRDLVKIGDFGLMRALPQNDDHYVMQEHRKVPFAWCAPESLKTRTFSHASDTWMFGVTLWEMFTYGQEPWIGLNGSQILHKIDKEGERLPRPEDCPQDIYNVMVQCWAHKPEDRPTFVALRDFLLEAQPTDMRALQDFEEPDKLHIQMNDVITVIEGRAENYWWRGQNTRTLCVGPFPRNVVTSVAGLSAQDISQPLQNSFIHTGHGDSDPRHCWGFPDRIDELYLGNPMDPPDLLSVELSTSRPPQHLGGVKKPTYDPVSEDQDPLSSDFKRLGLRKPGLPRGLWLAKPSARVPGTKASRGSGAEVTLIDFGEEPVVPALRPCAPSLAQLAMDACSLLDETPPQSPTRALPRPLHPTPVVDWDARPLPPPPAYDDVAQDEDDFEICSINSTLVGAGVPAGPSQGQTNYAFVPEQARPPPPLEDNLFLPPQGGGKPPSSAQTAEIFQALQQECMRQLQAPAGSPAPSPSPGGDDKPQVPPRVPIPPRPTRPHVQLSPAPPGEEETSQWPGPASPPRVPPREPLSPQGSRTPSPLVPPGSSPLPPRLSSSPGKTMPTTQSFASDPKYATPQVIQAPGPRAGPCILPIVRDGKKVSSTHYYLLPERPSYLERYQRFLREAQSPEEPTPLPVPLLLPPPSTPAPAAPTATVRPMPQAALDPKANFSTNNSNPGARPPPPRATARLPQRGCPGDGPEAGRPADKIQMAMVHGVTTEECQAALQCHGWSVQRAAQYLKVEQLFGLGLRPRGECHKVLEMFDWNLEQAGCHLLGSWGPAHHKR
# Outline: (§1)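 HeLa cell lysates (5 mg/mL total protein) were preincubated with inhibitor at 0, 0.8, 2, 10 or 50 μM for 15 min. ATP or ADP acylphosphate probe was then added (5 μM final) for 10 min, and reactions were stopped with urea. Up to four fragment ions per kinase probe-peptide were quantified by targeted MS. % inhibition was taken relative to untreated lysate. Run in duplicate.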
# [9] = biological target: p38 delta/gamma (Homo sapiens) (UniProt O15264+P53778); assay: Inhibition of p38d/p38g in human HeLa cells lysate at 10 uM pre incubated for 15 mins followed by ATP acyl phosphate probe addition and measured after 10 mins by LC-MS/MS analysis relative to control; assay type: subcellular; conditions: time 25.0 min
# [10] = biological target: Serine/threonine-protein kinase Nek7 (Homo sapiens, UniProt Q8TDX7); assay: Inhibition of NEK7 in human HeLa cells lysate at 2 uM pre incubated for 15 mins followed by ADP acyl phosphate probe addition and measured after 10 mins by LC-MS/MS analysis relative to control; assay type: subcellular; conditions: time 25.0 min
# Sequence of Serine/threonine-protein kinase Nek7 (Q8TDX7 whole entry, looked up): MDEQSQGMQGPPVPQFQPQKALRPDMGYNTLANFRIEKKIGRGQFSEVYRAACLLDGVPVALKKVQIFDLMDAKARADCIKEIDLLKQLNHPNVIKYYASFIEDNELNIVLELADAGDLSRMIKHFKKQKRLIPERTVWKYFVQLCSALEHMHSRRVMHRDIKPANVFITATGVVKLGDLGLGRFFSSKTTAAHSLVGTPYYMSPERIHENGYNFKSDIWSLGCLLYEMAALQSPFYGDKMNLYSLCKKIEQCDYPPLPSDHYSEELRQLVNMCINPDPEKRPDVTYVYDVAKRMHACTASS
# Focal adhesion kinase 1 = Focal adhesion kinase 1 (Homo sapiens, UniProt Q05397); assay: Inhibition of FAK in human HeLa cells lysate pre incubated for 15 mins followed by ADP acyl phosphate probe addition and measured after 10 mins by LC-MS/MS analysis; assay type: subcellular
# Sequence of Focal adhesion kinase 1 (Q05397 whole entry): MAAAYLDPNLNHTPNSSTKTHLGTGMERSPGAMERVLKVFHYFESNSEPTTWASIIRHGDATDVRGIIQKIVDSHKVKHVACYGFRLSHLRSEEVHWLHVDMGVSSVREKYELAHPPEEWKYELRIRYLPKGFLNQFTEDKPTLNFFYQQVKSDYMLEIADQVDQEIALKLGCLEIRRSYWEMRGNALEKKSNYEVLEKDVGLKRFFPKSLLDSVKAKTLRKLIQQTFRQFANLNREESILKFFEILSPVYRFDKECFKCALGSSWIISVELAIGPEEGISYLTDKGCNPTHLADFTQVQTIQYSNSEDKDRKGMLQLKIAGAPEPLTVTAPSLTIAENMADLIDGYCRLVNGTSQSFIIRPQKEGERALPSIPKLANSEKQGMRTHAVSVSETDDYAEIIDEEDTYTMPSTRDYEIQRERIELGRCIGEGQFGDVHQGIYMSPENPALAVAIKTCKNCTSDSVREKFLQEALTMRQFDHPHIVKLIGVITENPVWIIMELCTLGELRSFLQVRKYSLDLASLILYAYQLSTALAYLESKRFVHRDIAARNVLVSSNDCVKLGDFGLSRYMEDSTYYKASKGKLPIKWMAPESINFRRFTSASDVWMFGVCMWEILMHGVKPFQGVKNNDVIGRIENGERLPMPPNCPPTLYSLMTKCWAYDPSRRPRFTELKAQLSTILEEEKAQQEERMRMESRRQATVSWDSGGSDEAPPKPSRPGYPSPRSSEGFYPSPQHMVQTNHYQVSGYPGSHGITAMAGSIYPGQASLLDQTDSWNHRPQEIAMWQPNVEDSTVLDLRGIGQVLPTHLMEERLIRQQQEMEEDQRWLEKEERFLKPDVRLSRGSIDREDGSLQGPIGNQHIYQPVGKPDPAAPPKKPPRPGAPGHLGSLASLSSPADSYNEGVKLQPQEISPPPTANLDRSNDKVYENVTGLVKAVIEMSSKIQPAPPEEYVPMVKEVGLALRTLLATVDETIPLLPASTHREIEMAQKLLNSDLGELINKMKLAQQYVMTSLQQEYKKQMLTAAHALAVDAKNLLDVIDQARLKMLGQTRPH
# [11] = Inhibition of PCTAIRE2/ICK in human HeLa cells lysate at 2 uM pre incubated for 15 mins followed by ADP acyl phosphate probe addition and measured after 10 mins by LC-MS/MS analysis relative to control; conditions: 25 min, condition cancer
# Activated CDC42 kinase 1 [12] = biological target: T2, Activated CDC42 kinase 1; assay: Inhibition of ACK1 in human HeLa cells lysate at 50 uM pre incubated for 15 mins followed by ADP acyl phosphate probe addition and measured after 10 mins by LC-MS/MS analysis relative to control; assay type: subcellular; conditions: time 25.0 min; outline: as §1
compound,measurement,setting,value
CCOc1cc(N2CCC(O)CC2)ccc1Nc1ncc2c(n1)N(C)c1ccccc1C(=O)N2C,inhibition,[1],-1.9%
same,inhibition,[2],49%
same,IC50,[3],> 50 µM
same,IC50,[4],> 50 µM
same,inhibition at 10 µM,[5],7.9%
same,inhibition,[6],-2.9%
same,IC50,[7],> 50 µM
same,inhibition,Activated CDC42 kinase 1 [8],24.4%
same,inhibition,[9],100%
same,inhibition,[10],14.2%
same,IC50,Focal adhesion kinase 1,39 µM
same,inhibition at 2 µM,[11],1.2%
same,inhibition,Activated CDC42 kinase 1 [12],71.5%
